Bioassay records from PubChem BioAssay.
MrgX1 PAM: human MrgX1 positive allosteric modulation, primary screen; Q96LB2; MrgX1-HEK293, Fluo-4 calcium flux, FDSS; stronger effect = higher value; B-score at 10 µM; hit rate 0.63% among 310,000; AID 588675;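 active means plate-corrected calcium response at least 3 library SD above typical, normal starting fluorescence, not activating the receptor alone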;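 further: compound read alongside a low EC10 to EC30 dose of BAM8-22 agonist; peak minus trough fluorescence over baseline measured at the second addition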
Target sequence (Q96LB2 whole entry, looked up): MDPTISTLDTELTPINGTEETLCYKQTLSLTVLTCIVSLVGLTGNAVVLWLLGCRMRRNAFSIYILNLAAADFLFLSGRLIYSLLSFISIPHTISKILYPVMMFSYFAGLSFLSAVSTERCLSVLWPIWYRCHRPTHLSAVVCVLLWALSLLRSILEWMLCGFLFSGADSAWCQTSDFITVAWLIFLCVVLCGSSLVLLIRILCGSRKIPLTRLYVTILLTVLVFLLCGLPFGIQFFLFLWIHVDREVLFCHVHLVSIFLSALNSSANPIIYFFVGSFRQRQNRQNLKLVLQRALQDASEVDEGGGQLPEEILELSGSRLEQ
RGS4 block: inhibitors of human RGS4; hit rate 0.45% among 310,000; B-score at 10 µM; HEK293 M3R/RGS4 inducible, Fluo-4 calcium flux; stronger effect = higher value; triggered by carbachol at its EC20;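 active means B-score, a plate-corrected calcium signal, over three deviations above library mean, with baseline fluorescence within five deviations of library mean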;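 further: RGS4 expression induced by doxycycline in cells with stable M3 receptor; B-score is computed from the integrated fluorescence ratio over baseline after carbachol; higher B-score means a larger calcium signal and so more RGS4 inhibition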
Target sequence (P49798 whole entry, looked up): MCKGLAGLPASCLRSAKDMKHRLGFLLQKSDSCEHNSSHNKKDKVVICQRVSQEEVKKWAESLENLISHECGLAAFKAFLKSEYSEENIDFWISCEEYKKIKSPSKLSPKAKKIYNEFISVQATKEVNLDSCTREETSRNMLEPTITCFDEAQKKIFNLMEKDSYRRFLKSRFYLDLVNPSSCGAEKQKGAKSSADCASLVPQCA
MrgX1 agonist: activates human MrgX1 receptor signaling | MrgX1-HEK293 cells, Fluo-4 calcium fluorescence, agonist mode; stronger effect = higher value | hit rate 0.44% among 310,000 | Q96LB2 | B-score at 10 µM;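 active means calcium response B-score plate-corrected fluorescence ratio at least 3 library SD, with starting fluorescence B-score inside 5 SD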
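Test system: Stable human MrgX1 HEK293 cell line | Schedule: Overnight plating before 1 h dye loading | Read-out basis: Baseline-normalised fluorescence change ratio, B-scored | Detection: Kinetic calcium dye fluorescence, Fluo-4 NW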
MrgX1 antag: human MrgX1 receptor antagonism, primary screen; Q96LB2; MRGX1-HEK293 calcium flux, Fluo-4, BAM8-22 antagonism; stronger effect = lower value; B-score at 10 µM; hit rate 1.3% among 310,000;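 active means calcium-response B-score plate-corrected more than 3 library SD below zero, starting fluorescence within 5 deviations, no agonist response on first addition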;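 further: peak minus trough fluorescence over baseline after final BAM8-22 challenge near maximal dose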
RGS4 pot: RGS4 potentiation or activation. HEK293 M3R/inducible RGS4, carbachol calcium flux Fluo4; stronger effect = lower value. B-score at 10 µM. hit rate 0.92% among 310,000. AID 463111;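 active means B-score of the integrated calcium signal more than 4 SD below the library mean, with starting fluorescence not abnormally high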;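 further: negative B-score means reduced calcium response which marks RGS4 activation or potentiation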
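Material: M3R-expressing HEK293 line, RGS4 induced by doxycycline | Schedule: Overnight RGS4 induction, 30 min dye load 37 °C, 20 min compound RT | Measured by: Fluo4 fluorescence kinetic imaging of calcium | Read-out: Integrated calcium ratio converted to B score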
RGS4 inh valid: RGS4 inhibitor validation. hit rate 65% among 1,700. HEK293 M3R/RGS4, carbachol calcium Fluo-4 fluorescence; carbachol added at its EC20; 0 = buffer wells, 100 = carbachol control. shares compounds with RGS4 block. calcium response, % at 10 µM;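 active means duplicate-averaged calcium response above the buffer-only control mean plus 5 SD of those controls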;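 further: integrated fluorescence ratio F max minus min over baseline F0; higher response in RGS4-induced cells means RGS4 inhibition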
M3R Ca ctr: checks RGS4 inhibitor effects in non-induced HEK293 M3R cells; activity (percent), % at 10 µM; carbachol calcium Fluo-4; submaximal (EC20) carbachol stimulus; buffer wells 0%, carbachol control wells 100%; hit rate 20% among 1,900; shares compounds with RGS4 block; call rule not given here;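 further: RGS4 induction absent so cells express M3R without RGS4; higher means more calcium signal and flags a non-specific hit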
M3R basal Ca ctr: second counter-screen for RGS4 inhibitors: non-induced cells without carbachol; hit rate 22% among 1,900; HEK293 M3R/RGS4 non-induced, Fluo-4 calcium, no carbachol; normalised: buffer wells 0%, carbachol wells 100%; shares compounds with RGS4 block; calcium response (agonist-mode artifact), % at 10 µM; AID 493001;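 active means duplicate-averaged calcium rise in uninduced cells above buffer wells' mean plus 5 SD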
Numbers stand for hits; - = inactive; . = not tested or not shown. Rows were chosen to be rich in hits. Some 3.5% of all compounds tested hit in one or more screens of this group.

SMILES	MrgX1 PAM	RGS4 block	MrgX1 agonist	MrgX1 antag	RGS4 pot	RGS4 inh valid	M3R Ca ctr	M3R basal Ca ctr
CC(=N\Nc1ccc(Cl)cc1)/C(=N/O)C(=O)Nc1ccccc1	-	5.65	-	-	-	13.5%	-	-
CN(C)c1cc(Nc2ccc(O)cc2)c([N+](=O)[O-])c2nonc12	-	-	-	-	-	.	.	.
Cc1c(C(=O)Nc2ccc(Cl)cc2)c2ccccn2c1C(=O)c1ccccc1	-	-	-	-	-	.	.	.
Cc1ccc(S(=O)(=O)NC2c3cccc4cccc(c34)C2Sc2n[nH]c(N)n2)cc1 (stereo not given)	-	-	-	-	-	.	.	.
NNC(=O)COc1ccc(-c2n[nH]c(C(F)(F)F)c2-c2ccc(Br)cc2)c(O)c1	-	8.1	-	-	-	56%	62%	-
Cc1[nH]nc(-c2ccc(O)cc2O)c1-c1ccc(Cl)cc1	-	28	-	-	-	54%	-	32%
CN(C)CCC(=O)c1cccc(Br)c1	-	6.8	-	-	-	-	-	28%
COc1cc2nc(Nc3ccc(C)c(Cl)c3)nc(N)c2cc1OC	-	-	-	-	-	.	.	.
CC(=O)N1CC(C)Sc2ccc(S(=O)(=O)NCCc3ccc(C)cc3)cc21 (stereo not given)	-	-	-	-	-	.	.	.
Cc1cc(NC(=O)c2c(-c3c(Cl)cccc3Cl)noc2C)n(C)n1	-	-	-	-	-	.	.	.
CCOC(=O)c1cnc(SC)nc1Oc1cccc(NC(=O)c2ccc(Cl)cc2)c1	-	-	-	-	-	.	.	.
CC(C(=O)Nc1cccnc1)N1C(=O)C2C3C=CC(C3)C2C1=O (stereo not given)	-	-	-	-	-	.	.	.
CCCCn1c(SCC(=O)NCc2cccs2)nc2c1c(=O)n(C)c(=O)n2C	-	-	-	-	-	.	.	.
CCCCS(=O)(=O)Nc1ccc(N2CCOCC2)c(S(=O)(=O)N2CCOCC2)c1	-	-	-	-	-	.	.	.
Cc1ccc(/C=N/N2CCN(Cc3ccc(C)cc3)CC2)cc1	-	-	-	-	-	-	-	-
CCOC(=O)c1ccc(N2C(=O)c3n[nH]c(-c4ccco4)c3C2c2cccc([N+](=O)[O-])c2)cc1 (stereo not given)	-	6.7	-	-	-	-	-	-
CCCCC(CC)C(=O)NCc1ccc(F)cc1 (stereo not given)	-	-	-	-	-	.	.	.
Cc1nn(-c2cccc(Cl)c2)c2nc(-c3ccco3)cc(C(=O)O)c12	-	-	-	-	-	.	.	.
O=C(Nc1ccccc1)Nc1ccccc1C(=O)NCCCN1CCOCC1	-	-	-	-	-	.	.	.
O=C(Oc1cccc2cccnc12)c1cccs1	-	7.29	-	-	-	48.5%	-	-
O=c1[nH]c(/C=C/c2ccccc2)c([N+](=O)[O-])c(=O)[nH]1	-	5.7	-	-	-	22%	-	-
O=C/C=C/c1coc2ccc3ccccc3c2c1=O	-	15	-	-	-	13%	36%	-
S=C(NCCc1c[nH]c2ccccc12)NC1CCCCC1	-	-	-	-	-	.	.	.
COc1ccc(/C=C2\N=C(c3ccccc3Cl)NC2=O)cc1	.	-	.	.	-	.	.	.
CCOC(=O)C1CCN(Cc2nc3ccccc3c(=O)n2-c2ccc(OCC)cc2)CC1	.	6.1	.	.	-	6.5%	-	-
SMILES	MrgX1 PAM	RGS4 block	MrgX1 agonist	MrgX1 antag	RGS4 pot	RGS4 inh valid	M3R Ca ctr	M3R basal Ca ctr
CCCCCc1nnc(NC(=O)CN2C(=O)C3CCCCC3C2=O)s1 (stereo not given)	-	-	-	-	-	.	.	.
COc1ccc(Nc2nc(-c3ccc(OC)cc3)cs2)cc1	-	-	-	-	-	-	-	-
Nc1ccc(-c2cc(-c3cccc(N)c3)nc(-c3ccccc3)n2)cc1	-	-	-	-	-	-	-	-
CC(C)NC(=S)N/N=C/c1cc(Br)ccc1O	-	5.8	-	-	-	12%	-	-
COc1ccc(C(=O)N/C(=C\c2ccccc2)C(=O)NCc2cccnc2)cc1	-	-	-	-	-	-	-	-
O=S(=O)(C/C(=C/CO)S(=O)(=O)c1ccccc1)c1ccccc1	-	10	34	-	-	38%	36%	16%
O=C(CC(SCCO)c1ccc([N+](=O)[O-])cc1)c1ccco1 (stereo not given)	-	5.44	-	-	-	11.0%	-	-
Cc1cc(/C=C2\C(=N)N3N=C(C(C)C)SC3=NC2=O)c(C)n1-c1ccccc1	-	-	-	-	-	.	.	.
O=C(/C=C/c1cccnc1)c1ccccc1O	-	8.8	-	-	-	37%	63%	8.5%
CC1(c2ccc(OC(F)F)cc2)NC(=O)N(CC(=O)Nc2ccc3[nH]c(=O)[nH]c3c2)C1=O (stereo not given)	-	-	-	-	-	.	.	.
CC(C)Oc1ccc(C(=O)OC(C)C(=O)NC2CCCCC2C)cc1 (stereo not given)	-	-	-	-	-	.	.	.
COc1ccc(C2=Nn3c(nnc3-c3ccccc3)SC2)cc1OC	-	-	-	-	-	.	-	-
C/C(=C/c1ccccc1)C(=O)N1CCC(C)CC1	-	-	-	-	-	.	.	.
COc1cccc(/C=C2/C(=O)NN(c3ccccc3)C2=O)c1	-	7.5	-	-	-	-	-	8.0%
Cc1cccc2nc(CSc3nnc4ccccn34)cn12	-	-	-	-	-	.	.	.
C=CCCCCc1nc2ccccc2c(=O)n1N	-	-	-	-	-	.	.	.
O=C(CCN1CCN(c2ccccc2)CC1)c1ccc(Cl)cc1	-	23.9	-	-	-	-	35.0%	19.5%
COc1ccc(-c2cc(C(F)(F)F)n3nc(C(=O)NCc4ccco4)cc3n2)cc1	-	-	-	-	-	.	-	-
O=C1N=c2ccccc2=C1c1c(O)n(-c2cccc(F)c2)[nH]c1=O	-	7	-	-	-	21%	-	-
CCNc1c(C(=O)O)ccc2c1C(=O)c1ccccc1C2=O	-	-	-	-	-	.	.	.
O=C(CN1C(=O)C2CC=CCC2C1=O)Nc1ccc(S(=O)(=O)N2CCOCC2)cc1 (stereo not given)	-	-	-	-	-	.	.	.
CCOc1ccc(NC(=O)Cc2ccc(NC3=NC4CS(=O)(=O)CC4S3)cc2)cc1 (stereo not given)	-	-	-	-	-	.	.	.
COc1ccc(CN2CCc3ccccc3C2)c(OC)c1OC	-	-	-	-	-	.	.	.
Cc1ccc(C(=O)CC(C(=O)O)n2cnc([N+](=O)[O-])n2)cc1 (stereo not given)	-	5.58	-	-	-	14.5%	-	-
